In ChEMBL document CHEMBL4184142, “A Naturally Occurring Isoform-Specific Probe for Highly Selective and Sensitive Detection of Human Cytochrome P450 3A5” (J Med Chem, 2017):
One block for each molecule: values may come before it.

Key:
Cytochrome P450 3A5 [1] = target: T1, Cytochrome P450 3A5 (Homo sapiens, UniProt P20815); experiment: Substrate activity at CYP3A5 (unknown origin) assessed as enzyme-mediated compound turnover assessed per pmol protein at 10 uM; format: ADME
Cytochrome P450 3A4 [2] = target: T2, Cytochrome P450 3A4 (Homo sapiens, UniProt P08684); experiment: Substrate activity at CYP3A4 (unknown origin) assessed as enzyme-mediated compound turnover assessed per pmol protein at 10 uM; format: ADME
T2 sequence (P08684 whole entry): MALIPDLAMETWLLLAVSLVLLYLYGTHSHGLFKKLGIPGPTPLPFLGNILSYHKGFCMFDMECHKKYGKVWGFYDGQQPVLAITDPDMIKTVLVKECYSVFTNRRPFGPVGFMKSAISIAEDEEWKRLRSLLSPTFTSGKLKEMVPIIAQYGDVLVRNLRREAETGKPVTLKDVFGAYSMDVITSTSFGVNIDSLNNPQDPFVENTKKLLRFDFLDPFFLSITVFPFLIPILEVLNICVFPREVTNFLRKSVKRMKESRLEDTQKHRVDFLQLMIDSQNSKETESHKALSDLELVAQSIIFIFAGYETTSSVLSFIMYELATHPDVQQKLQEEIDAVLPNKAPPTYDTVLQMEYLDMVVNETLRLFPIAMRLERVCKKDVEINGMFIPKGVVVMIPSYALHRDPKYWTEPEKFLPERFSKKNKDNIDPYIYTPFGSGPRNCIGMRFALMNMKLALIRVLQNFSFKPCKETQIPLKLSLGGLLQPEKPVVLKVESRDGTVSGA

[3] = Intrinsic clearance in human liver microsomes assessed per mg liver microsome; format: ADME
Procedure, shortened: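 HLM at 0.4 mg/mL, 20 min at 37 °C, in 100 mM potassium phosphate pH 7.4 with NADPH-generating system (1 mM NADP+, 10 mM glucose-6-phosphate, 1 unit/mL G6PDH, 4 mM MgCl2). Substrate at 2–200 μM, 1% methanol. Km and Vmax from nonlinear regression. CLint = Vmax/Km. Three experiments in duplicate, mean ± SD.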

Cytochrome P450 3A4 [4] = target: Cytochrome P450 3A4 (Homo sapiens, UniProt P08684, L210F); experiment: (§1) Substrate activity at full length CYP3A4 L210F mutant (unknown origin) expressed in […] assessed as enzyme-mediated benzoic acid (6R,7S)-2,6,10-trihydroxy-1,3,11,12-tetramethoxy-6,7-dimethyl-5,6,7,8-tetrahydro-dibenzo[a,c]cycloocten-5-yl ester formation after 60 mins in presence of NADPH by UFLC-DAD analysis wild type CYP3A4; format: cell-based; settings: 1 h
Cytochrome P450 3A4 (Homo sapiens, UniProt P08684, L210F), sequence (P08684 2-503 L210F limits assumed): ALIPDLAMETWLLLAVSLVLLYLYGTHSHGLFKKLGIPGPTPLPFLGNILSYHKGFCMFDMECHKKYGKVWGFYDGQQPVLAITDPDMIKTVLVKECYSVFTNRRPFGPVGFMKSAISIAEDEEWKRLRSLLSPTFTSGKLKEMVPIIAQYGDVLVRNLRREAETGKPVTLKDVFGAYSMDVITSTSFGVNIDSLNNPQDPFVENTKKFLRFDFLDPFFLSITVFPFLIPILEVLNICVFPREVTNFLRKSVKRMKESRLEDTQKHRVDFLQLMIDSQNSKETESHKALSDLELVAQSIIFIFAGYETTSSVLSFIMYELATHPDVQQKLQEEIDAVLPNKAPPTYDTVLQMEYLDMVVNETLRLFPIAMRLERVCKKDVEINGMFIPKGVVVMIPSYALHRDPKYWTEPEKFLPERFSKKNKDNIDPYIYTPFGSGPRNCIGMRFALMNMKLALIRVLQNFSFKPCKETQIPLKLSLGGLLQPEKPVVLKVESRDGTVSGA
Procedure, shortened: (§2)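 Full-length CYP3A4/CYP3A5 cDNA mutants transfected into COS-7 cells (4 μg plasmid per well). After 24 h, cells were sonicated and S9 fractions prepared (9000g supernatant). Incubation: 5 mg/mL S9 and 50 μM substrate in 100 mM potassium phosphate pH 7.4 with NADPH-generating system, 37 °C, 60 min. Stopped with methanol, metabolite quantified by UFLC-DAD.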

[5] = Substrate activity at CYP450 in human liver microsomes with NADPH-generating system assessed as CYP-mediated benzoic acid (6R,7S)-2,6,10-trihydroxy-1,3,11,12-tetramethoxy-6,7-dimethyl-5,6,7,8-tetrahydro-dibenzo[a,c]cycloocten-5-yl ester formation at 5 uM after 25 mins in presence of CYP inhibitor ABT; format: ADME
Procedure, shortened: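 Substrate at 5 μM in pooled HLM (0.2 mg protein/mL) with NADPH-generating system in 100 mM phosphate pH 7.4, 37 °C, with or without inhibitor: ketoconazole 1 μM for CYP3A. CYP3cide 1 μM and ABT 500 μM were preincubated with NADPH-generating system at 37 °C for 25 min. Metabolite quantified by UFLC-DAD. Three experiments in duplicate.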

Cytochrome P450 3A5 [6] = target: T1, Cytochrome P450 3A5; experiment: Substrate activity at recombinant human CYP3A5 expressed in bactosomes assessed as intrinsic clearance by measuring ratio of Vmax/Km for 2-O-demethylation assessed per pmol protein; format: ADME; settings: recombinant enzyme
Procedure, shortened: (§3)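 Bactosome rhCYP3A4 (40 nM, 20 min) or rhCYP3A5 (20 nM, 5 min) incubated at 37 °C with substrate at 2–200 μM in 100 mM potassium phosphate pH 7.4 with NADPH-generating system, 1% methanol. Stopped with ice-cold methanol, demethylated metabolite quantified by UFLC-DAD. Km and Vmax from nonlinear regression; CLint = Vmax/Km. Three experiments in duplicate.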

[7] = Drug metabolism in s9 fractions (unknown origin) assessed as benzoic acid (6R,7S)-2,6,10-trihydroxy-1,3,11,12-tetramethoxy-6,7-dimethyl-5,6,7,8-tetrahydro-dibenzo[a,c]cycloocten-5-yl ester formation in presence of S-adenosyl-L-methionine by UFLC-DAD analysis; format: ADME, subcellular, S9 fraction
Cytochrome P450 3A5 [8] = target: Cytochrome P450 3A5 (Homo sapiens, UniProt P20815, F210L); experiment: as §1, with “CYP3A5 F210L” for “CYP3A4 L210F”, “analysis relative to” for “analysis”, “CYP3A5” for “CYP3A4”; format: ADME, cell-based; settings: s9, 1 h; procedure, shortened: as §2
Cytochrome P450 3A5 (Homo sapiens, UniProt P20815, F210L), sequence (P20815 whole entry F210L): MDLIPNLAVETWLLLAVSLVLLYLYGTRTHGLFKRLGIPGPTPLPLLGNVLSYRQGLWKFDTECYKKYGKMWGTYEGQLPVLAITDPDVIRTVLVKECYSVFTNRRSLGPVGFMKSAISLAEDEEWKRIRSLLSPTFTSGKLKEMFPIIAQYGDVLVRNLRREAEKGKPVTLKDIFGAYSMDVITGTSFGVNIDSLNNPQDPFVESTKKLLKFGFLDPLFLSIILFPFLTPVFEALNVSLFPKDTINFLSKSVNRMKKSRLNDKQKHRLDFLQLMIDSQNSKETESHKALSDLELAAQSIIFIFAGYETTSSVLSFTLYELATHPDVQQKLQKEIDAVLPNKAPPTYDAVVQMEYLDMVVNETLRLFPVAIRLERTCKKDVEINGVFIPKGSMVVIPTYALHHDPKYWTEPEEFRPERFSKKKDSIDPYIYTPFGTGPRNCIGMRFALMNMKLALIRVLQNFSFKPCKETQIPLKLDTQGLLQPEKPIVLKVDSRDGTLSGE

Cytochrome P450 3A4 [9] = target: T2, Cytochrome P450 3A4; experiment: Substrate activity at recombinant human CYP3A4 expressed in bactosomes assessed as intrinsic clearance by measuring ratio of Vmax/Km for 2-O-demethylation assessed per pmol protein; format: ADME; settings: recombinant enzyme; procedure, shortened: as §3
Cytochrome P450 3A5 [10] = target: T1, Cytochrome P450 3A5; experiment: Substrate activity at CYP3A5 in human Caco2 cell s9 fractions assessed as enzyme-mediated benzoic acid (6R,7S)-2,6,10-trihydroxy-1,3,11,12-tetramethoxy-6,7-dimethyl-5,6,7,8-tetrahydro-dibenzo[a,c]cycloocten-5-yl ester formation at 50 uM after 60 mins by LC-MS/MS analysis; format: ADME, S9 Fraction; settings: s9, 1 h
Procedure, shortened: (§4)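 HepG2 or Caco-2 cells grown to 90% confluence in 75 cm2 flasks, trypsinized, sonicated in ice-cold PBS. S9 taken as the 9000g 20-min supernatant, protein by BCA. Incubated with 50 μM substrate and NADPH-generating system, pH 7.4 phosphate, 37 °C for 60 min. Stopped with ice-cold methanol, then centrifuged.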

[11] = Drug metabolism in S9 fractions (unknown origin) assessed as benzoic acid (6R,7S)-2,6,10-trihydroxy-1,3,11,12-tetramethoxy-6,7-dimethyl-5,6,7,8-tetrahydro-dibenzo[a,c]cycloocten-5-yl ester formation in presence of UDP-glucuronic acid by UFLC-DAD analysis; format: ADME, subcellular, S9 fraction
[12] = Drug metabolism in human liver microsomes assessed as Vmax for 2-O-demethylation; format: ADME, microsome
Procedure, shortened: (§5)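 Pooled HLM at 0.4 mg/mL incubated 20 min at 37 °C with substrate at 2, 5, 10, 20, 50, 100, 200 μM. Buffer was 100 mM potassium phosphate pH 7.4 with an NADPH-generating system, methanol 1% (v/v) final, 3 min preincubation. Reaction stopped with ice-cold methanol; 2-O-demethylated metabolite read by UFLC-DAD. Apparent Km and Vmax from nonlinear regression; three experiments in duplicate.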

[13] = Drug metabolism in s9 fractions (unknown origin) assessed as benzoic acid (6R,7S)-2,6,10-trihydroxy-1,3,11,12-tetramethoxy-6,7-dimethyl-5,6,7,8-tetrahydro-dibenzo[a,c]cycloocten-5-yl ester formation in presence of 3'-phosphoadenosine-5'-phosphosulfate by UFLC-DAD analysis; format: ADME, subcellular, S9 fraction
[14] = Drug metabolism in human liver microsomes assessed as Km for 2-O-demethylation; format: ADME, microsome; procedure, shortened: as §5
HepG2 = experiment: Cytotoxicity against human HepG2 cells at 300 uM by CCK-8 assay; format: cell-based; settings: hepg2, 300 µM
Procedure, shortened: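 HepG2 viability after exposure measured with CCK-8 kit. Cells grown in complete DMEM with 10% FCS.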

Cytochrome P450 3A5 [15] = target: T1, Cytochrome P450 3A5; experiment: Substrate activity at CYP3A5 in human HepG2 cell s9 fractions assessed as enzyme-mediated benzoic acid (6R,7S)-2,6,10-trihydroxy-1,3,11,12-tetramethoxy-6,7-dimethyl-5,6,7,8-tetrahydro-dibenzo[a,c]cycloocten-5-yl ester formation at 50 uM after 60 mins by LC-MS/MS analysis; format: ADME, S9 Fraction; settings: s9, 1 h; procedure, shortened: as §4
Cytochrome P450 3A5 [16] = target: T1, Cytochrome P450 3A5; experiment: Substrate activity at CYP3A5 in human liver microsomes assessed as enzyme-mediated benzoic acid (6R,7S)-2,6,10-trihydroxy-1,3,11,12-tetramethoxy-6,7-dimethyl-5,6,7,8-tetrahydro-dibenzo[a,c]cycloocten-5-yl ester formation at 5 uM by LC-MS/MS analysis; format: ADME
[17] = substrate: COc1cc2c(c(OC)c1OC)-c1c(cc(O)c(OC)c1OC)C[C@H](C)[C@](C)(O)[C@H]2OC(=O)c1ccccc1; experiment: Substrate activity at recombinant human CYP3A5 expressed in bactosomes assessed as Km for 2-O-demethylation after 5 mins by Eadie-Hofstee plot method; format: ADME
Procedure, shortened: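 Bactosome rhCYP3A5 (20 nM, coexpressed with human NADPH-P450 reductase) incubated 5 min at 37 °C with substrate 2–200 μM in 100 mM potassium phosphate pH 7.4 with NADPH-generating system, final methanol 1%. Reaction stopped with ice-cold methanol. Metabolite measured by UFLC-DAD. Apparent Km from nonlinear regression, plotted as Eadie–Hofstee. Three independent experiments in duplicate, mean ± SD.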

Drug metabolism (Cytochrome P450 3A5 [1]): Metabolite_Notdetected
Drug metabolism (Cytochrome P450 3A4 [2]): Metabolite_Notdetected
Molecule: C/C=C(/C)C(=O)OC1c2cc(OC)c(OC)c(OC)c2-c2c(cc3c(c2OC)OCO3)C[C@H](C)[C@@]1(C)O (stereo partly specified)

Drug metabolism (Cytochrome P450 3A5 [1]): 1 to 3 pmol/min
Drug metabolism (Cytochrome P450 3A4 [2]): 4 to 9 pmol/min
Molecule: COc1cc2c(c(OC)c1OC)-c1c(cc3c(c1OC)OCO3)C[C@H](C)[C@@](C)(O)C2O (stereo partly specified)

microsomal CLint [3]: 50.2 µL/min/mg
fold change (FC) (Cytochrome P450 3A4 [4]): 2.6
Drug metabolism (Cytochrome P450 3A5 [1]): >= 30 pmol/min
Drug metabolism [5]: Metabolite_Notdetected
Drug metabolism (Cytochrome P450 3A4 [2]): 1 to 3 pmol/min
Ratio (Cytochrome P450 3A5 [6]): 10.7 µL/min/pmol
Drug metabolism [7]: Metabolite_Notdetected
fold change (FC) (Cytochrome P450 3A5 [8]): 2.1
Ratio (Cytochrome P450 3A4 [9]): 0.46 µL/min/pmol
Drug metabolism (Cytochrome P450 3A5 [10]): Metabolite_Detected
Drug metabolism [11]: Metabolite_Notdetected
Vmax [12]: 248.5 pmol/min/mg
Drug metabolism [13]: Metabolite_Notdetected
Km [14]: 4.95 µM
Drug metabolism (Cytochrome P450 3A5 [15]): Metabolite_Detected
Drug metabolism (Cytochrome P450 3A5 [16]): 23.2 to 159 pmol/min/mg
Molecule: COc1cc2c(c(OC)c1OC)-c1c(cc(O)c(OC)c1OC)C[C@H](C)[C@](C)(O)[C@H]2OC(=O)c1ccccc1
Activity (HepG2): Non-Toxic

Drug metabolism (Cytochrome P450 3A5 [1]): 1 to 3 pmol/min
Drug metabolism (Cytochrome P450 3A4 [2]): 4 to 9 pmol/min
Molecule: COc1cc2c(c(OC)c1OC)-c1c(cc3c(c1OC)OCO3)C(OC(=O)c1ccccc1)[C@](C)(O)[C@@H](C)C2 (stereo partly specified)

Drug metabolism (Cytochrome P450 3A5 [1]): Metabolite_Notdetected
Drug metabolism (Cytochrome P450 3A4 [2]): Metabolite_Notdetected
Molecule: COc1cc2c(c(OC)c1OC)-c1c(cc3c(c1OC)OCO3)C[C@H](C)[C@@](C)(O)C2OC(=O)c1ccccc1 (stereo partly specified)

Drug metabolism (Cytochrome P450 3A5 [1]): 1 to 3 pmol/min
Drug metabolism (Cytochrome P450 3A4 [2]): >= 30 pmol/min
Molecule: COc1cc2c(c(OC)c1OC)-c1c(cc(OC)c(OC)c1OC)C[C@](C)(O)[C@@H](C)C2 [SCHIZANDRIN]

More lines, now with the values behind:

Molecule: COc1cc2c(c(OC)c1OC)-c1c(cc(OC)c(OC)c1OC)C[C@H](C)[C@H](C)C2 [SCHISANDRIN A]
Drug metabolism (Cytochrome P450 3A5 [1]): 10 to 15 pmol/min
Drug metabolism (Cytochrome P450 3A4 [2]): 16 to 29 pmol/min

Molecule: COc1cc2c(c(O)c1OC)-c1c(cc(OC)c(OC)c1OC)C[C@H](C)[C@H](C)C2
Drug metabolism (Cytochrome P450 3A5 [1]): 4 to 9 pmol/min
Drug metabolism (Cytochrome P450 3A4 [2]): 10 to 15 pmol/min

Molecule: COc1c(O)cc2c(c1OC)-c1c(cc(O)c(OC)c1OC)C(O)[C@@H](C)[C@@H](C)C2 (stereo partly specified)
Drug metabolism (Cytochrome P450 3A5 [1]): 1 to 3 pmol/min
Drug metabolism (Cytochrome P450 3A4 [2]): 4 to 9 pmol/min

Molecule: COc1cc2c(c(OC)c1OC)-c1c(cc3c(c1OC)OCO3)C[C@H](C)[C@H](C)C2 [WUWEIZISU B]
Drug metabolism (Cytochrome P450 3A5 [1]): Metabolite_Notdetected
Drug metabolism (Cytochrome P450 3A4 [2]): Metabolite_Notdetected

Molecule: COc1cc2c(c(OC)c1OC)-c1c(cc3c(c1OC)OCO3)C[C@H](C)[C@@](C)(O)C2 [BESIGOMSIN]
Drug metabolism (Cytochrome P450 3A5 [1]): 1 to 3 pmol/min
Drug metabolism (Cytochrome P450 3A4 [2]): 10 to 15 pmol/min

Molecule: COc1c2c(cc3c1-c1c(cc4c(c1OC)OCO4)C[C@H](C)[C@H](C)C3)OCO2 [SCHISANDRIN C]
Drug metabolism (Cytochrome P450 3A5 [1]): Metabolite_Notdetected
Drug metabolism (Cytochrome P450 3A4 [2]): Metabolite_Notdetected

B1: Cytochrome P450 3A5 (Homo sapiens) (protein)
chain: MDLIPNLAVETWLLLAVSLVLLYLYGTRTHGLFKRLGIPGPTPLPLLGNVLSYRQGLWKFDTECYKKYGKMWGTYEGQLPVLAITDPDVIRTVLVKECYSVFTNRRSLGPVGFMKSAISLAEDEEWKRIRSLLSPTFTSGKLKEMFPIIAQYGDVLVRNLRREAEKGKPVTLKDIFGAYSMDVITGTSFGVNIDSLNNPQDPFVESTKKFLKFGFLDPLFLSIILFPFLTPVFEALNVSLFPKDTINFLSKSVNRMKKSRLNDKQKHRLDFLQLMIDSQNSKETESHKALSDLELAAQSIIFIFAGYETTSSVLSFTLYELATHPDVQQKLQKEIDAVLPNKAPPTYDAVVQMEYLDMVVNETLRLFPVAIRLERTCKKDVEINGVFIPKGSMVVIPTYALHHDPKYWTEPEEFRPERFSKKKDSIDPYIYTPFGTGPRNCIGMRFALMNMKLALIRVLQNFSFKPCKETQIPLKLDTQGLLQPEKPIVLKVDSRDGTLSGE
Km [17]: 5.9 µM
Vmax [17]: 6.34e-05 µmol/min
